Data as given in ChEMBL document CHEMBL4627381, “Licochalcone A Selectively Resensitizes ABCG2-Overexpressing Multidrug-Resistant Cancer Cells to Chemotherapeutic Drugs” (J Nat Prod, 2020).

Key:
[1] = target: T1, Broad substrate specificity ATP-binding cassette transporter ABCG2 (Homo sapiens, UniProt Q9UNQ0); experiment: Reversal of human ABCG2-mediated multidrug resistance in HEK293/R482 cells assessed as fold change in mitoxantrone IC50 at 2 uM after 72 hrs by CCK8 assay relative to mitoxantrone IC50; type: cell-based
T1 sequence (Q9UNQ0 whole entry): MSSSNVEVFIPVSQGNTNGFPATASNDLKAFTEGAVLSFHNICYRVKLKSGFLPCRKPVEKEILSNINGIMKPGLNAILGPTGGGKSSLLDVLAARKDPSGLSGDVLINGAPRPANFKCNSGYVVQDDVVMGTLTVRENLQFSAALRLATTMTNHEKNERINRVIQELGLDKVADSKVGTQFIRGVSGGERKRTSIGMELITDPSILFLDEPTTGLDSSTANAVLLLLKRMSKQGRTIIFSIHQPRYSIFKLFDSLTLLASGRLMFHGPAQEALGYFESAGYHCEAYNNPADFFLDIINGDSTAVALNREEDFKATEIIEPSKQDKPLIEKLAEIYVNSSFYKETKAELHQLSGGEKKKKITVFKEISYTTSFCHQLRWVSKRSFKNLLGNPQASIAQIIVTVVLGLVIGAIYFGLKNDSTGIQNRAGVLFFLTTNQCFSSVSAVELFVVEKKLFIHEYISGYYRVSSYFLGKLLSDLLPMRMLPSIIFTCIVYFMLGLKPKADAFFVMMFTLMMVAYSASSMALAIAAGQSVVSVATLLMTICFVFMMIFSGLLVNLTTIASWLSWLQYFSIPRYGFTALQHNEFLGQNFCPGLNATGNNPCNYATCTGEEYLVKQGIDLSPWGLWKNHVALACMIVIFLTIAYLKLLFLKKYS
In short: (§1)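 Cells were seeded at 5000/well for 24 h, then given colchicine, etoposide, mitoxantrone or topotecan ± non-toxic modulator (0.5–3.0 μM) for 72 h, with DMSO up to 0.5%. IC50 came from fitted curves (mean ± SD, three experiments). Fold-reversal = IC50 without modulator ÷ IC50 with modulator.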

[2] = test system: LS180; experiment: Upregulation of ABCB1 mRNA expression in human LS180 cells at 1 uM by […] relative to control; type: functional
[3] = target: T1, Broad substrate specificity ATP-binding cassette transporter ABCG2; experiment: Reversal of human ABCG2-mediated multidrug resistance in HEK293/R482 cells assessed as fold-change in topotecan IC50 at 3 uM after 72 hrs by CCK8 relative to topotecan IC50; type: cell-based; in short: as §1
[4] = target: T1, Broad substrate specificity ATP-binding cassette transporter ABCG2; experiment: Reversal of ABCG2 (unknown origin)-mediated multidrug resistance in human H460-MX20 cells assessed as fold change in topotecan IC50 at 1 uM after 72 hrs by MTT assay relative to topotecan IC50; type: cell-based
In short: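 Cells held drug-free 7 days, seeded at 5000 per well for 24 h, then exposed 72 h to mitoxantrone or topotecan dilutions with DMSO (≤0.5%), LCA 0.5–3.0 μM, or Ko143 1.0 μM. Viability was read by MTT. IC50 came from fitted dose-response curves of three independent experiments. Fold-reversal = IC50 without modulator divided by IC50 with modulator.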

[5] = test system: S1; experiment: Induction of apoptosis in human S1 cells assessed as early apoptotic cells at 10 uM incubated for 48 hrs by annexin V/propidium iodide staining based flow cytometry (reference value: 2%); type: functional
In short: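 S1 cells were exposed for 48 h to DMSO, 10 μM compound, 5 μM topotecan, or 5 μM topotecan plus 10 μM compound. They were then stained with 1.25 μg/mL annexin V–FITC and 0.1 mg/mL PI for 15 min at room temperature. 10000 cells per sample were analysed by flow cytometry; three independent experiments.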

[6] = test system: S1; experiment: Effect on mitoxantrone-induced cytotoxicity against human S1 cells assessed as fold change in mitoxantrone IC50 at 1 uM after 72 hrs by MTT assay relative to mitoxantrone IC50; type: functional
In short: (§2)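 Parental S1 colon and H460 lung cancer cells were exposed for 72 h to a mitoxantrone or topotecan concentration series, with or without modulator at 0.5–3.0 μM, and read by MTT. Fold-reversal is IC50 without modulator divided by IC50 with modulator, taken from dose-response curves of three independent experiments.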

[7] = target: T1, Broad substrate specificity ATP-binding cassette transporter ABCG2; experiment: Inhibition of ABCG2 (unknown origin)-mediated pheophorbide A efflux in human S1 cells incubated for 1 hr by FACScan flow cytometry; type: cell-based; conditions: s1, 1 h
In short: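 Cells held drug-free 7 days. 3 × 10^5 cells were suspended in IMDM with 5% FCS and loaded with pheophorbide A (ex 395/em 670 nm) for 1 h, with or without LCA (20 μM for single-concentration accumulation) or Ko143 3 μM as reference. Read immediately by flow cytometry. Efflux inhibition was run over a concentration range; mean ± SD of three experiments.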

[8] = test system: S1; experiment: Effect on topotecan-induced cytotoxicity against human S1 cells assessed as fold change in topotecan IC50 at 1 uM after 72 hrs by MTT assay relative to topotecan IC50; type: functional; in short: as §2
[9] = test system: S1-M1-80; experiment: Induction of apoptosis in human S1-M1-80 cells harboring ABCG2 (unknown origin) assessed as necrotic cells at 10 uM incubated for 48 hrs by annexin V/propidium iodide staining based flow cytometry (reference value: 0.3%); type: functional
[10] = test system: S1-M1-80; experiment: Potentiation of topotecan-induced apoptosis in human S1-M1-80 cells harboring ABCG2 (unknown origin) assessed as early apoptotic cells at 10 uM incubated for 48 hrs by annexin V/propidium iodide staining based flow cytometry (reference value: 3%); type: functional
[11] = target: Multidrug resistance-associated protein 1 (Homo sapiens, UniProt P33527); experiment: Reversal of human ABCC1-mediated multidrug resistance in HEK293/MRP1 cells assessed as fold-change in etoposide IC50 at 2 uM after 72 hrs by CCK8 relative to etoposide IC50; type: cell-based; in short: as §1
Sequence of Multidrug resistance-associated protein 1 (P33527 whole entry): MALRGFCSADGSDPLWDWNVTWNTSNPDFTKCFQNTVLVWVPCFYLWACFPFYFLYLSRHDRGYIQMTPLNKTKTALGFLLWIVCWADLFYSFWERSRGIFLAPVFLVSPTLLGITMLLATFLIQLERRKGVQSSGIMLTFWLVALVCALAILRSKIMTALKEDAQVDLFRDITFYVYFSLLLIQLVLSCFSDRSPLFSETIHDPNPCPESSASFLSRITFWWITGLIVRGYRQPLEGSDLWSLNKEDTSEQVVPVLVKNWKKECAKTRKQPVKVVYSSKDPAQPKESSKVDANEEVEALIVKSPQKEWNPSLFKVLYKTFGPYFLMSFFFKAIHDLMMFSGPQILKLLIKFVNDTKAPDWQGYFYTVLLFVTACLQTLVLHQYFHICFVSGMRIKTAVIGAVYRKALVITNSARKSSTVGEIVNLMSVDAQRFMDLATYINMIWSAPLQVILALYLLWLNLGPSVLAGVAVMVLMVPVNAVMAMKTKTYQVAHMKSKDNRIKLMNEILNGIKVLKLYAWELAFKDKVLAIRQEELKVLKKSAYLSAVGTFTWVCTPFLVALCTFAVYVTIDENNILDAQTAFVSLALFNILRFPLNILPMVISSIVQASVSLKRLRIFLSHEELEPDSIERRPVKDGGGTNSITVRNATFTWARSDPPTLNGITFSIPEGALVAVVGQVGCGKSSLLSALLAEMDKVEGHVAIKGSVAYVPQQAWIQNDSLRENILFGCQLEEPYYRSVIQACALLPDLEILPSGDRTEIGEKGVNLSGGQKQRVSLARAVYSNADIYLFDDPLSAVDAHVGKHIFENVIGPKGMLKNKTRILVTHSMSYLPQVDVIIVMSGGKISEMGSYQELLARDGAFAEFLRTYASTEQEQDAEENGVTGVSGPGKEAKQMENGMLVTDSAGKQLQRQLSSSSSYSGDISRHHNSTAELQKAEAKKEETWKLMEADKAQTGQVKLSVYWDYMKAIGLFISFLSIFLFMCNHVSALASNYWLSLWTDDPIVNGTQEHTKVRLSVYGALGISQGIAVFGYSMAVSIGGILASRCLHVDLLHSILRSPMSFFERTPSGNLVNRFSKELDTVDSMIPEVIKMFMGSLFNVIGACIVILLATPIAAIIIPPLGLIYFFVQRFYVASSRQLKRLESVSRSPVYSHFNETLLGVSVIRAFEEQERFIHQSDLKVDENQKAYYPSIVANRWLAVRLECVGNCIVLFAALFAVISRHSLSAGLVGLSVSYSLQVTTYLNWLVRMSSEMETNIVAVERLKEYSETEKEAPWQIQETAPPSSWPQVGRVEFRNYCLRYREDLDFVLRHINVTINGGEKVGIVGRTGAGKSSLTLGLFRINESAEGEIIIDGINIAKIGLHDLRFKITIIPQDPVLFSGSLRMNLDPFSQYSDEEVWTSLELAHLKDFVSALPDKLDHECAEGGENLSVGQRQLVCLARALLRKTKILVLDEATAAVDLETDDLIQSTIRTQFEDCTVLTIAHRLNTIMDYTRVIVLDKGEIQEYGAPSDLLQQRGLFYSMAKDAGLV

[12] = target: ATP-dependent translocase ABCB1 (Homo sapiens, UniProt P08183); experiment: Modulation of human ABCB1 expressed in HEK293/MDR19 cells assessed as increase in intracellular calcein-AM accumulation at 20 uM incubated for 10 mins by FACScan flow cytometry; type: cell-based
Sequence of ATP-dependent translocase ABCB1 (P08183 whole entry): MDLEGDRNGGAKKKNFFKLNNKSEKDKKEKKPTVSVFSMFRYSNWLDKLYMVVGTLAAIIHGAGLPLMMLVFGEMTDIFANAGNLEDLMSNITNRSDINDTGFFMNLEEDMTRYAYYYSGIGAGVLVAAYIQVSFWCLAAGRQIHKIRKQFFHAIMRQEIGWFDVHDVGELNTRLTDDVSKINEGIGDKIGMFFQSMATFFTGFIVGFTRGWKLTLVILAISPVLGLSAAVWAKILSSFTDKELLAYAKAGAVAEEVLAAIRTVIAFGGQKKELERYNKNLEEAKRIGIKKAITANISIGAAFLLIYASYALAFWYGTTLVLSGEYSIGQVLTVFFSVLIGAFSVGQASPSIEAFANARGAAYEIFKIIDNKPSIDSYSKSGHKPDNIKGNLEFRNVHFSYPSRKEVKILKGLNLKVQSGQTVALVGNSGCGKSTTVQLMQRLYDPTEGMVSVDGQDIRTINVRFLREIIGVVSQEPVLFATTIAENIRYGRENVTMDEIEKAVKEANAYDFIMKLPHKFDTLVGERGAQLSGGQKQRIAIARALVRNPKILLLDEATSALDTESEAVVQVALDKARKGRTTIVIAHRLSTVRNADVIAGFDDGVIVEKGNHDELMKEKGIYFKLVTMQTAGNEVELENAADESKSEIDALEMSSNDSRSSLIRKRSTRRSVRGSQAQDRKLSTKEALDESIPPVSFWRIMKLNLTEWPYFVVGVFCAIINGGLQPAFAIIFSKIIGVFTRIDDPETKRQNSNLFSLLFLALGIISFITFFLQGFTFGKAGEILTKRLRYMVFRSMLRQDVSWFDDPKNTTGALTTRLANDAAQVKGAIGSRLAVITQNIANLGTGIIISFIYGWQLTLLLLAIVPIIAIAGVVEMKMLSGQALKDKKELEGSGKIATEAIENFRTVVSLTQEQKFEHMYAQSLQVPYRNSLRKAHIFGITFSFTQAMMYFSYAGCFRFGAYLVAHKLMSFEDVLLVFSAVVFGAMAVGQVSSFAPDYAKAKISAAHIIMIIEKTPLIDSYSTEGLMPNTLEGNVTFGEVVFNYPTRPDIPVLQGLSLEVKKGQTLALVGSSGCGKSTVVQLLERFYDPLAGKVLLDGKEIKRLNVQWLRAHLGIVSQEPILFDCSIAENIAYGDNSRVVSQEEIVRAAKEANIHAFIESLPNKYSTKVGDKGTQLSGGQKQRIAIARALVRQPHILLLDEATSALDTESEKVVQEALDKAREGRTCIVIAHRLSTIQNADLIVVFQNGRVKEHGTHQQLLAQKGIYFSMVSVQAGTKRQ
In short: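 Cells held drug-free 7 days. 3 × 10^5 cells in IMDM with 5% FCS were loaded with calcein-AM for 10 min, with or without 20 μM LCA. Reference inhibitors were tariquidar 3 μM (ABCB1) and MK-571 25 μM (ABCC1). Calcein fluorescence (ex 485/em 535 nm) was read by flow cytometry; at least three independent experiments.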

[13] = target: T1, Broad substrate specificity ATP-binding cassette transporter ABCG2; experiment: Reversal of ABCG2 (unknown origin)-mediated multidrug resistance in human S1-M1-80 cells assessed as fold-change in topotecan IC50 at 0.5 uM after 72 hrs by MTT assay relative to topotecan IC50; type: cell-based; conditions: s1-m1-80, 72 h
In short: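 MTT readout in S1-M1-80 colon cancer cells (mitoxantrone-selected, held in 80 μM mitoxantrone, then drug-free 7 days before assay). Cells were seeded at 5000/well for 24 h, then given increasing mitoxantrone or topotecan with DMSO or non-toxic modulator for 72 h at 37 °C. IC50 came from fitted dose-response curves (at least three independent experiments). Fold-reversal = IC50 without modulator ÷ IC50 with modulator.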

fold change (FC) [3]: 4.7 | fold change (FC) [4]: 9.2 | inhibition (INH) [7]: Dose-dependent effect | fold change (FC) [11]: 1 | Activity [12]: Not Active | fold change (FC) [13]: 9.8
SMILES: C=CC(C)(C)c1cc(/C=C/C(=O)c2ccc(O)cc2)c(OC)cc1O [LICOAGROCHACONE A]
fold change (FC) [1]: 6.5 | fold change (FC) [2]: 2 - 6 | Activity [5]: 1.7% | fold change (FC) [6]: 1.1 | fold change (FC) [8]: 0.8 | Activity [9]: 0.2% | Activity [10]: 9%
